Measurements as given in ChEMBL document CHEMBL1148824, “Quinazolinone derivatives as orally available ghrelin receptor antagonists for the treatment of diabetes and obesity” (J Med Chem, 2007).
Converted amounts (≈) assume the structure as drawn. The source made the active and inactive calls. No cut-off for these calls is given here.

Legend:
[1] = Aqueous solubility at pH 7.2; format: physicochemical
[2] = Cmax in po dosed DIO C57BL/6 mouse after 5 hrs; format: ADME, organism-based; design: route oral; conditions: in vivo
Mus musculus [3] = test: Decrease in food intake in DIO C57BL/6 mouse at 30 mg/kg, po after 24 hrs relative to control; format: functional, organism-based; design: dose 30 mg/kg
Homo sapiens = organism: Homo sapiens; test: Binding affinity to calcium channel L type
Rattus norvegicus [4] = test: Decrease in blood glucose level in DIO Wistar rat using at 10 mg/kg after 5 hrs by IPGTT test relative to control; format: functional; design: scale not given: the % may be the effect or the level left
[5] = biological target: T1, Growth hormone secretagogue receptor type 1 (Homo sapiens, UniProt Q92847); test: Antagonist activity at human recombinant GHSR1a expressed in HEK293F cells by [35S]GTP-gamma-S binding assay; format: functional, cell-based
How it was run: (§1)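 Functional read-out as GTPγS binding to membranes from HEK293F cells overexpressing recombinant GHS-R1a; values are the mean of at least two replicates.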

Rattus norvegicus [6] = test: Volume of distribution at steady state in Wistar rat plasma at 0.7 mg/kg, iv; format: ADME, organism-based; design: dose 0.7 mg/kg, route intravenous; conditions: in vivo
[7] = biological target: 5-hydroxytryptamine receptor 2A (Homo sapiens) (UniProt P28223); test: Binding affinity to 5HT2a receptor
[8] = AUC (0-t) in Wistar rat plasma at 0.7 mg/kg, iv; format: ADME, organism-based; design: dose 0.7 mg/kg, route intravenous
Mus musculus [9] = test: Increase in food intake in DIO C57BL/6 mouse at 30 mg/kg, after 5 hrs relative to control; format: functional
Cytochrome P450 2D6 = Cytochrome P450 2D6 (Homo sapiens, UniProt P10635); test: Inhibition of CYP2D6; format: ADME
[10] = Cmax in Wistar rat at 3 mg/kg, po; format: ADME, organism-based; design: dose 3 mg/kg, route oral; conditions: in vivo
How it was run: (§2)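 Wistar rat pharmacokinetic screen; single oral dose of 3 mg/kg in PEG400/methanesulfonic acid (80:20) vehicle; plasma exposure measured.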

Rattus norvegicus [11] = test: Half life in Wistar rat plasma at 0.7 mg/kg, iv; format: ADME, organism-based; design: dose 0.7 mg/kg, route intravenous; conditions: in vivo
[12] = Cmax in Wistar rat plasma at 3 mg/kg, po; format: ADME, organism-based; design: dose 3 mg/kg, route oral; how it was run: as §2
Ghrelin receptor = Ghrelin receptor (Ovis aries, UniProt Q8MHZ5); test: Displacement of [125I]ghrelin from ovine recombinant GHSR1a expressed in HEK293F cells after 6 hrs by scintillation proximity assay; format: cell-based
[13] = biological target: T1, Growth hormone secretagogue receptor type 1; test: Agonist activity at human recombinant GHSR1a expressed in HEK293F cells assessed as stimulation of [35S]GTP-gamma-S binding relative to ghrelin; format: functional, cell-based; how it was run: as §1
[14] = Bioavailability in Wistar rat plasma at 3 mg/kg, po; format: ADME, organism-based
[15] = Cmax in Wistar rat plasma at 0.7 mg/kg, iv; format: ADME, organism-based; design: dose 0.7 mg/kg, route intravenous
Mus musculus [16] = test: Decrease in body weight in DIO C57BL/6 mouse at 30 mg/kg, po after 9 days; format: functional
[17] = biological target: 5-hydroxytryptamine receptor 2B (Homo sapiens) (UniProt P41595); test: Binding affinity to 5HT2b receptor
[18] = biological target: T2, 5-hydroxytryptamine receptor 2C (Homo sapiens, UniProt P28335); test: Displacement of […] from 5HT2c receptor
T2 sequence (P28335 whole entry): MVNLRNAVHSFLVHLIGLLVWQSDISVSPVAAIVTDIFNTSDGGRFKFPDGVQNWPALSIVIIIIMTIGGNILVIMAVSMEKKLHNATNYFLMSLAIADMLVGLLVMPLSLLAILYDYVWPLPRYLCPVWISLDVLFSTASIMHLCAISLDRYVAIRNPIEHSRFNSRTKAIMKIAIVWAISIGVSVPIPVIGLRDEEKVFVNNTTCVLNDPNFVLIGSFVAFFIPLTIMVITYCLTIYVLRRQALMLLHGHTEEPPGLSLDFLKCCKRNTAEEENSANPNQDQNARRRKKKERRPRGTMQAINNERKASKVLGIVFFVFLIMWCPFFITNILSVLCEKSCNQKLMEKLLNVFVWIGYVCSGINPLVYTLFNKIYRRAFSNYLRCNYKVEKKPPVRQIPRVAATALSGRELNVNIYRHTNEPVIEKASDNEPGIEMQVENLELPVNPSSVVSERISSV

Brain = test: Drug level in po dosed DIO C57BL/6 mouse brain after 5 hrs relative to plasma concentration; format: ADME, organism-based
[19] = AUC in Wistar rat plasma at 3 mg/kg, po; format: ADME, organism-based; design: dose 3 mg/kg, route oral; how it was run: as §2
[20] = biological target: Motilin receptor (Homo sapiens) (UniProt O43193); test: Binding affinity to motilin receptor
Mus musculus [21] = test: Decrease in body weight in DIO C57BL/6 mouse at 10 mg/kg, po after 9 days; format: functional, organism-based; design: dose 10 mg/kg
[22] = Cmax in Wistar rat at 10 mg/kg, po; format: ADME, organism-based; design: dose 10 mg/kg, route oral; conditions: in vivo
[23] = Volume of distribution in Wistar rat plasma at 1 mg/kg, iv; format: ADME, organism-based; design: dose 1 mg/kg, route intravenous; conditions: read-out: Vdss
[24] = Cmax in Wistar rat plasma at 1 mg/kg, iv; format: ADME, organism-based; design: dose 1 mg/kg, route intravenous
[25] = Bioavailability in Wistar rat plasma at 1 mg/kg, iv; format: ADME, organism-based

T1 sequence (Q92847 whole entry): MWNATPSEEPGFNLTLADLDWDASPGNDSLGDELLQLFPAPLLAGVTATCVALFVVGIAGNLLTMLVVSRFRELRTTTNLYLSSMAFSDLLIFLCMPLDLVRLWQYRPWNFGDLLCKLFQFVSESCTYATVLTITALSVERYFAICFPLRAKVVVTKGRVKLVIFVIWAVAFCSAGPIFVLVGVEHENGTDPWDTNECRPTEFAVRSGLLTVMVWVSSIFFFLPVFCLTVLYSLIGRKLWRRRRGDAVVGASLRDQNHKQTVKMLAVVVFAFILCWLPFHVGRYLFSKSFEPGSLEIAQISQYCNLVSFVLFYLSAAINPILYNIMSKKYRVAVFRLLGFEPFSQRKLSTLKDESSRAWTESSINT
Cytochrome P450 2D6, sequence (P10635 whole entry): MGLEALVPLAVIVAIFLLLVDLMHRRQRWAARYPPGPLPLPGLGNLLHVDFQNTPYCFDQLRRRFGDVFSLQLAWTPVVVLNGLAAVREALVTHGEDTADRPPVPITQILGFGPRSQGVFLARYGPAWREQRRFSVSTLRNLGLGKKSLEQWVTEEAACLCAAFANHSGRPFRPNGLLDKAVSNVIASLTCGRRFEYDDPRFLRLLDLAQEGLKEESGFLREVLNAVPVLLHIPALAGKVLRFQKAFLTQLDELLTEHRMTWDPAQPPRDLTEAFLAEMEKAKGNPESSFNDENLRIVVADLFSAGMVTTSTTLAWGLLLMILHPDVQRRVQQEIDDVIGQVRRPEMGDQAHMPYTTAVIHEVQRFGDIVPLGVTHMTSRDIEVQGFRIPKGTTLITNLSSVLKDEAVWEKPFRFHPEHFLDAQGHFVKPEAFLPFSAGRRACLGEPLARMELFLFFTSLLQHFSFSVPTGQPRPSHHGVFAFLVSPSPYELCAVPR
Ghrelin receptor, sequence (Q8MHZ5 whole entry): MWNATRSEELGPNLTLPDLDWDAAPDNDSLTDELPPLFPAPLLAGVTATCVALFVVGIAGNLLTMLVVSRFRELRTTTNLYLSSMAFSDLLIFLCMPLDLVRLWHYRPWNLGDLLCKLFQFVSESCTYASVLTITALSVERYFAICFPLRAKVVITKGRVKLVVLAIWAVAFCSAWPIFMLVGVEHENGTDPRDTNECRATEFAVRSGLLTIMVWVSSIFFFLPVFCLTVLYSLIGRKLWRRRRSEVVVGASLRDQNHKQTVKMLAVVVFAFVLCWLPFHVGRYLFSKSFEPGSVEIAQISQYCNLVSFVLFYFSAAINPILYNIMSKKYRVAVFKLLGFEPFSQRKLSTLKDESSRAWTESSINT
Motilin receptor (Homo sapiens), sequence (O43193 whole entry): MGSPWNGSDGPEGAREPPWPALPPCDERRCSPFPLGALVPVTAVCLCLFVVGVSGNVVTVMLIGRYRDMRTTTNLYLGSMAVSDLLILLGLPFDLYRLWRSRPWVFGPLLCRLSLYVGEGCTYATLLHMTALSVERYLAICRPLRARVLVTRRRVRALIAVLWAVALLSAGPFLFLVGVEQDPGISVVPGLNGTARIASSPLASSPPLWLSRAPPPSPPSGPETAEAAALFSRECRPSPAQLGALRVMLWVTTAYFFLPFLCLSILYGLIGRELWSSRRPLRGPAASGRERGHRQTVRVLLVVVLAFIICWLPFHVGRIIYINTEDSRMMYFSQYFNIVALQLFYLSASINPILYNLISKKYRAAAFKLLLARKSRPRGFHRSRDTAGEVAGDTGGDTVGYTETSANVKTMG
5-hydroxytryptamine receptor 2B (Homo sapiens), sequence (P41595 whole entry): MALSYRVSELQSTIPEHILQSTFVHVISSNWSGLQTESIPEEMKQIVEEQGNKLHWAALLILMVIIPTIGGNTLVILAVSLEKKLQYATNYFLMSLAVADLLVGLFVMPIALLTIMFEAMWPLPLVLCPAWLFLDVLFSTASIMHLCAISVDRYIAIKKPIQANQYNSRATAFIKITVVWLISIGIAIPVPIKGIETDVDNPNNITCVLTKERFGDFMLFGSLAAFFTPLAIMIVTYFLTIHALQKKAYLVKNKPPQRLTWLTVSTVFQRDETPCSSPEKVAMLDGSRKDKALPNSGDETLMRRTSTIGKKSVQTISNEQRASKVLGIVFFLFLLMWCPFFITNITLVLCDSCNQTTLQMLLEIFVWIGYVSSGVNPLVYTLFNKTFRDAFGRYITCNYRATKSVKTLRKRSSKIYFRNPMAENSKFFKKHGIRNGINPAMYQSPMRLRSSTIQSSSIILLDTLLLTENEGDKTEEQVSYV
5-hydroxytryptamine receptor 2A (Homo sapiens), sequence (P28223 whole entry): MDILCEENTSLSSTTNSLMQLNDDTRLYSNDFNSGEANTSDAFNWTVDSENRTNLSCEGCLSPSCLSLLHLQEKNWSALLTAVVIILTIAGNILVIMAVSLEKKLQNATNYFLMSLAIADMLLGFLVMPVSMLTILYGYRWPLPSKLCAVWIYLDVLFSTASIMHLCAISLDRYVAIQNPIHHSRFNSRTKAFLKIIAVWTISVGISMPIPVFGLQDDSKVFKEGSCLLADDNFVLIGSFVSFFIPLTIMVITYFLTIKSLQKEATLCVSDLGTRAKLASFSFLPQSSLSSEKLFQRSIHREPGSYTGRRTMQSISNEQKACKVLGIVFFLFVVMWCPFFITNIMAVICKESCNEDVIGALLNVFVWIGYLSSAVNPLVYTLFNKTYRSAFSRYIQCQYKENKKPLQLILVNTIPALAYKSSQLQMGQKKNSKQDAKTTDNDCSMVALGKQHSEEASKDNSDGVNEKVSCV

| Structure (SMILES) | solubility [1] [µM] | Cmax [2] [nM] | Kb [5] [nM] | IC50 (Cytochrome P450 2D6) [nM] | Cmax [10] [nM] | Ki (Ghrelin receptor) [nM] | E/Emax [13] [%] | Ki [18] [nM] | Drug uptake (Brain) [%] | Activity (Rattus norvegicus [4]) [%] | Activity (Mus musculus [9]) [%] | other results |
| --- | --- | --- | --- | --- | --- | --- | --- | --- | --- | --- | --- | --- |
| CC(C)c1nc2ccc(-c3ccc(F)cc3)cc2c(=O)n1C[C@H]1CCCN(C(C)C)C1 | 280 (≈ 118 µg/mL) | 800 | 14 | 150 | 150 | 39 | 15 | > 1000 | 76 | -20 | -17 | Activity (Mus musculus [3]): Active; Activity (Homo sapiens): > 1 µM; Vdss (Rattus norvegicus [6]): 0.68 L/kg; Activity [7]: > 1 µM; AUC(0-t) [8]: 580 ng·h/mL; t1/2 (Rattus norvegicus [11]): 16 h; Cmax [12]: 70 ng/mL; bioavailability [14]: 69%; Cmax [15]: 100 ng/mL; Activity (Mus musculus [16]): Active; Activity [17]: > 1 µM; AUC [19]: 1700 ng·h/mL; Activity [20]: > 1 µM; Activity (Mus musculus [21]): Active |
| CC(C)N1CCC[C@H](Cn2cnc3ccc(Oc4ccc(F)cc4)cc3c2=O)C1 | 450 (≈ 178 µg/mL) |  | 45 | 21000 |  | 18 | 2 | > 1000 |  |  |  |  |
| CC(C)N1CCCC(Cn2c(-c3ccc(OCCO)cc3F)nc3ccc(Oc4ccc(F)cc4)cc3c2=O)C1 (racemic) |  | 5700 |  |  |  |  |  |  | < 0.001 |  | 4 |  |
| CCCCN(C)c1ccc2nc(-c3ccccc3OC)n(CC3CCCN(CC)C3)c(=O)c2c1 (stereo unspecified) |  |  |  |  |  | 20 |  |  |  |  |  | Cmax [22]: < 20 nM |
| CC(C)N1CCC[C@H](Cn2cnc3ccc(-c4ccc(Cl)cc4)cc3c2=O)C1 |  |  |  | 200 | 200 | 440 |  | > 1000 |  |  |  |  |
| Cc1nc2ccc(-c3ccc(Cl)cc3)cc2c(=O)n1C[C@H]1CCCN(C(C)C)C1 | 125 (≈ 51.2 µg/mL) |  |  | 9600 |  | 110 | 0 | > 1000 |  |  |  |  |
| CC(C)c1nc2ccc(-c3ccc(Cl)cc3)cc2c(=O)n1C[C@H]1CCCN(C(C)C)C1 | 60 (≈ 26.3 µg/mL) |  | 77 | 6300 | 290 | 45 | 0 | > 1000 |  |  |  |  |
| Cc1nc2ccc(Oc3ccc(F)cc3)cc2c(=O)n1C[C@H]1CCCN(C(C)C)C1 | 500 (≈ 205 µg/mL) | 3400 | 11 |  | 220 | 17 | 11 | > 1000 | 19 | -23 | -12 | Vd [23]: 19.2 L/kg; Activity (Mus musculus [3]): Active; Activity (Homo sapiens): > 1 µM; Activity [7]: > 1 µM; Cmax [24]: 110 ng/mL; Cmax [12]: 80 ng/mL; bioavailability [14]: 85%; Activity (Mus musculus [16]): <=5%; Activity [17]: > 1 µM; AUC [19]: 1300 ng·h/mL; Activity [20]: > 1 µM |
| CCN1CCCC(Cn2c(-c3ccccc3C)nc3ccc(-c4ccc(Cl)cc4)cc3c2=O)C1.Cl (stereo unspecified) |  |  |  |  |  |  |  |  |  |  |  | bioavailability [25]: 29%; bioavailability [14]: 29% |

Further lines, with some results ahead:

| solubility [1] [µM] | Cmax [2] [nM] | Kb [5] [nM] | IC50 (Cytochrome P450 2D6) [nM] | Cmax [10] [nM] | Ki (Ghrelin receptor) [nM] | E/Emax [13] [%] | Ki [18] [nM] | Drug uptake (Brain) [%] | Structure (SMILES) | Activity (Rattus norvegicus [4]) [%] | Activity (Mus musculus [9]) [%] | other results |
| --- | --- | --- | --- | --- | --- | --- | --- | --- | --- | --- | --- | --- |
| 250 (≈ 121 µg/mL) | 3100 |  | 90 | 90 | 0.86 |  | > 1000 | 1 | Cc1ccccc1-c1nc2ccc(Oc3ccc(F)cc3)cc2c(=O)n1C[C@H]1CCCN(C(C)C)C1 (stereo in doubt; 36) | -19 | -7 |  |
|  |  | 6.4 |  | 140 | 4 | -20 |  |  | COCCN1CCCC(Cn2c(-c3ccccc3C)nc3ccc(-c4ccc(Cl)cc4)cc3c2=O)C1 (stereo unspecified) |  |  |  |
| 100 (≈ 43.8 µg/mL) |  | 7.6 | 7200 | 210 | 4 | -5 | > 1000 |  | CC(C)c1nc2ccc(Oc3ccc(F)cc3)cc2c(=O)n1C[C@H]1CCCN(C(C)C)C1 |  |  |  |
| 80 (≈ 37.8 µg/mL) | 2200 | 2.8 | 6100 | 120 | 1.7 | 0 | 120 | 22 | CCN1CCC[C@H](Cn2c(-c3ccccc3C)nc3ccc(-c4ccc(Cl)cc4)cc3c2=O)C1 | -13 | -17 |  |
